Reference: ChEMBL document CHEMBL5230083, “Novel 2, 5-diketopiperazine derivatives as potent selective histone deacetylase 6 inhibitors: Rational design, synthesis and antiproliferative activity” (Eur J Med Chem, 2020)
Activity calls are given as the source filed them. The calls are words filed in the database; no cut-off is given here.

What was measured:
[1] = target: Histone deacetylase 3 (Homo sapiens) (UniProt O15379); assay: Inhibition of HDAC3 (unknown origin) using Fluor de lys as substrate by fluorescence based analysis
How it was run: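 Fluor de Lys fluorogenic substrate/developer activity assay, run by a contract lab. […] Experiments were run in duplicate.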

Homo sapiens = species: Homo sapiens; assay: Selectivity index, ratio of IC50 for inhibition of HDAC8 (unknown origin) to IC50 for inhibition of HDAC6 (unknown origin)
How it was run: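 Ratio of IC50 values, each from a Fluor de Lys fluorogenic HDAC assay run in duplicate.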

Sequence of Histone deacetylase 3 (Homo sapiens) (O15379 whole entry): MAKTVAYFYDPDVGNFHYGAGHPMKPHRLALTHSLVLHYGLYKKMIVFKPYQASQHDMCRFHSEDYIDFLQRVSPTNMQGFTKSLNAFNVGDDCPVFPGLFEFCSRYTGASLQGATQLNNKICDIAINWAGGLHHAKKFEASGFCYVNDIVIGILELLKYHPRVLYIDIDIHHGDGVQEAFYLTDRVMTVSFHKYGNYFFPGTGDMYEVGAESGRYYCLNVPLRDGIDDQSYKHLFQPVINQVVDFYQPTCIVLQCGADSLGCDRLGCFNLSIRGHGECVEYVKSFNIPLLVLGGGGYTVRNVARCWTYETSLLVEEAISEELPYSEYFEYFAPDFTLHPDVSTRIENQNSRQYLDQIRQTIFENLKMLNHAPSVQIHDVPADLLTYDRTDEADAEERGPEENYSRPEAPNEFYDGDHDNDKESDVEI

Row | SMILES | inhibition [1] | Ratio IC50 (Homo sapiens)
1 | O=C1CN(Cc2ccc(C(=O)NO)cc2)C(=O)[C@@H](Cc2c[nH]c3ccccc23)N1 | inactive | 
2 | O=C(NO)c1ccc(CN2CC(=O)N(Cc3ccccc3)[C@H](Cc3ccccc3)C2=O)cc1 |  | 15
